For the test, the target named is Muscarinic acetylcholine receptor M1 (Rattus norvegicus) (UniProt P08482). Briefly: rat M1 receptor potentiation, selectivity assay for M5 PAM project, CHO cells (AID 651921). As to conditions: CHO-K1 rat M1, calcium Fluo-4, ACh EC20; series mostly up to 30 µM. An outline of the steps: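 System – CHO-K1 cell line · Compound dosing – 0.3% DMSO final in compound wells · Timing – 1.5 min compound, 50 s agonist, 25 °C · Detection – fluorescence readout of intracellular calcium · Reagent – acetylcholine, EC20 · Measure – baseline-normalized signal as percent of maximal acetylcholine response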
Sequence of Muscarinic acetylcholine receptor M1 (Rattus norvegicus) (P08482 whole entry, looked up): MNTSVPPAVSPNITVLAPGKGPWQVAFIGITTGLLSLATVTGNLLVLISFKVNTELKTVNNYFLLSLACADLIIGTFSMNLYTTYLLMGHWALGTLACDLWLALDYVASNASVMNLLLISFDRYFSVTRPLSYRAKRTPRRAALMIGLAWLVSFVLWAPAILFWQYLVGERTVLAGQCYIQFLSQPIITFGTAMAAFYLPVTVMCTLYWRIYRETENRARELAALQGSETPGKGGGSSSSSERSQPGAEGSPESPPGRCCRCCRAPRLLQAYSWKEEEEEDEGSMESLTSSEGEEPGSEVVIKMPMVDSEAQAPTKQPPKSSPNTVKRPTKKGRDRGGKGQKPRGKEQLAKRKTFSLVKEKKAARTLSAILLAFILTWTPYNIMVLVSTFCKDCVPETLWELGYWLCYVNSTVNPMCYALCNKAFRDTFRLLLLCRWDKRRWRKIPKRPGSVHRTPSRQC

Active and inactive are the calls of the source. The rule behind the calls is not given here.

Regarding `O=C1C(=O)N(CCOc2ccccc2)c2ccc(OC(F)(F)F)cc21`, the result was inactive.
